ChEMBL document CHEMBL2157880, “Synthesis, antimycobacterial and antibacterial activity of ciprofloxacin derivatives containing a N-substituted benzyl moiety” (2012)
≈ marks a conversion by molar mass, not a printed value.

Columns and labels:
Type in all cases: functional
[1] = tested on: Pseudomonas aeruginosa; assay: Antibacterial activity against Pseudomonas aeruginosa 10-20 after 18 to 24 hrs by NCCLS method
Summary of the method: (§1)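 Standard NCCLS (M100-S11) MIC testing against Gram-positive and Gram-negative strains. Plates were incubated at 35 °C for 18–24 h. The MIC was read as the lowest concentration giving complete inhibition of visible bacterial growth.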

[2] = tested on: Streptococcus pneumoniae; assay: Antibacterial activity against Streptococcus pneumoniae 10-1 after 18 to 24 hrs by NCCLS method; summary of the method: as §1
[3] = tested on: Staphylococcus aureus; assay: Antibacterial activity against methicillin-sensitive Staphylococcus aureus 10-11 after 18 to 24 hrs by NCCLS method; summary of the method: as §1
[4] = tested on: Staphylococcus aureus; assay: Antibacterial activity against methicillin-resistant Staphylococcus aureus 10-15 after 18 to 24 hrs by NCCLS method
Summary of the method: (§2)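 Incubated at 35 °C for 18–24 h under NCCLS (M100-S11) standards. MIC was read as the lowest concentration giving complete inhibition of visible bacterial growth.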

[5] = tested on: Staphylococcus aureus; assay: Antibacterial activity against methicillin-resistant Staphylococcus aureus 10-11 after 18 to 24 hrs by NCCLS method; summary of the method: as §2
[6] = tested on: Enterococcus faecalis; assay: Antibacterial activity against Enterococcus faecalis 10-6 after 18 to 24 hrs by NCCLS method; summary of the method: as §1
[7] = tested on: Staphylococcus aureus; assay: Antibacterial activity against Staphylococcus aureus ATCC 2592 after 18 to 24 hrs by NCCLS method; summary of the method: as §1
[8] = tested on: Staphylococcus epidermidis; assay: Antibacterial activity against methicillin-resistant Staphylococcus epidermidis 10-13 after 18 to 24 hrs by NCCLS method; summary of the method: as §2
[9] = tested on: Enterococcus faecium; assay: Antibacterial activity against Enterococcus faecium 10-6 after 18 to 24 hrs by NCCLS method; summary of the method: as §1
[10] = tested on: Staphylococcus epidermidis; assay: Antibacterial activity against methicillin-sensitive Staphylococcus epidermidis 10-11 after 18 to 24 hrs by NCCLS method; summary of the method: as §1
[11] = tested on: Enterococcus faecium; assay: Antibacterial activity against Enterococcus faecium 10-9 after 18 to 24 hrs by NCCLS method; summary of the method: as §1
[12] = tested on: Mycobacterium tuberculosis; assay: Antimycobacterial activity against Mycobacterium tuberculosis H37Rv ATCC 27294 by microplate alamar blue assay
Summary of the method: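 Microplate Alamar Blue fluorescence assay on strain H37Rv ATCC 27294. MIC was the lowest concentration cutting fluorescence by ≥90% against the mean of replicate bacterium-only controls.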

[13] = tested on: Pseudomonas aeruginosa; assay: Antibacterial activity against Pseudomonas aeruginosa 10-15 after 18 to 24 hrs by NCCLS method; summary of the method: as §1
[14] = tested on: Enterococcus faecalis; assay: Antibacterial activity against Enterococcus faecalis 10-7 after 18 to 24 hrs by NCCLS method; summary of the method: as §1
[15] = tested on: Klebsiella pneumoniae; assay: Antibacterial activity against extended spectrum beta-lactamases producing Klebsiella pneumoniae 10-2 after 18 to 24 hrs by NCCLS method; summary of the method: as §1
[16] = tested on: Escherichia coli; assay: Antibacterial activity against Escherichia coli 10-1 after 18 to 24 hrs by NCCLS method; summary of the method: as §1
[17] = tested on: Pseudomonas aeruginosa; assay: Antibacterial activity against Pseudomonas aeruginosa 10-9 after 18 to 24 hrs by NCCLS method; summary of the method: as §1
[18] = tested on: Escherichia coli; assay: Antibacterial activity against Escherichia coli 10-3 after 18 to 24 hrs by NCCLS method; summary of the method: as §1
[19] = tested on: Staphylococcus epidermidis; assay: Antibacterial activity against methicillin-sensitive Staphylococcus epidermidis 10-15 after 18 to 24 hrs by NCCLS method; summary of the method: as §2
[20] = tested on: Escherichia coli; assay: Antibacterial activity against Escherichia coli ATCC 25922 after 18 to 24 hrs by NCCLS method; summary of the method: as §1
[21] = tested on: Staphylococcus epidermidis; assay: Antibacterial activity against methicillin-resistant Staphylococcus epidermidis 10-10 after 18 to 24 hrs by NCCLS method; summary of the method: as §2
[22] = tested on: Klebsiella pneumoniae; assay: Antibacterial activity against Klebsiella pneumoniae 10-4 after 18 to 24 hrs by NCCLS method; summary of the method: as §1
[23] = tested on: Klebsiella pneumoniae; assay: Antibacterial activity against Klebsiella pneumoniae 10-3 after 18 to 24 hrs by NCCLS method; summary of the method: as §1
[24] = tested on: Escherichia coli; assay: Antibacterial activity against extended spectrum beta-lactamases producing Escherichia coli 10-2 after 18 to 24 hrs by NCCLS method; summary of the method: as §1
[25] = tested on: Staphylococcus aureus; assay: Antibacterial activity against methicillin-sensitive Staphylococcus aureus 10-13 after 18 to 24 hrs by NCCLS method; summary of the method: as §1
[26] = tested on: Pseudomonas aeruginosa; assay: Antibacterial activity against Pseudomonas aeruginosa 10-18 after 18 to 24 hrs by NCCLS method; summary of the method: as §1
[27] = tested on: Staphylococcus aureus; assay: Antibacterial activity against methicillin-sensitive Staphylococcus aureus 10-14 after 18 to 24 hrs by NCCLS method; summary of the method: as §1
[28] = tested on: Klebsiella pneumoniae; assay: Antibacterial activity against extended spectrum beta-lactamases producing Klebsiella pneumoniae 10-3 after 18 to 24 hrs by NCCLS method; summary of the method: as §1
[29] = tested on: Staphylococcus aureus; assay: Antibacterial activity against methicillin-resistant Staphylococcus aureus 10-13 after 18 to 24 hrs by NCCLS method; summary of the method: as §2
[30] = tested on: Escherichia coli; assay: Antibacterial activity against Escherichia coli 10-2 after 18 to 24 hrs by NCCLS method; summary of the method: as §1
[31] = tested on: Streptococcus pneumoniae; assay: Antibacterial activity against Streptococcus pneumoniae 10-6 after 18 to 24 hrs by NCCLS method; summary of the method: as §1
[32] = tested on: Pseudomonas aeruginosa; assay: Antibacterial activity against Pseudomonas aeruginosa 10-12 after 18 to 24 hrs by NCCLS method; summary of the method: as §1
[33] = tested on: Escherichia coli; assay: Antibacterial activity against extended spectrum beta-lactamases producing Escherichia coli 10-3 after 18 to 24 hrs by NCCLS method; summary of the method: as §1
[34] = tested on: Klebsiella pneumoniae; assay: Antibacterial activity against extended spectrum beta-lactamases producing Klebsiella pneumoniae 10-1 after 18 to 24 hrs by NCCLS method; summary of the method: as §1
[35] = tested on: Enterococcus faecalis; assay: Antibacterial activity against Enterococcus faecalis 10-5 after 18 to 24 hrs by NCCLS method; summary of the method: as §1
[36] = tested on: Pseudomonas aeruginosa; assay: Antibacterial activity against Pseudomonas aeruginosa 10-5 after 18 to 24 hrs by NCCLS method; summary of the method: as §1
[37] = tested on: Escherichia coli; assay: Antibacterial activity against extended spectrum beta-lactamases producing Escherichia coli 10-4 after 18 to 24 hrs by NCCLS method; summary of the method: as §1
[38] = tested on: Klebsiella pneumoniae; assay: Antibacterial activity against Klebsiella pneumoniae 10-2 after 18 to 24 hrs by NCCLS method; summary of the method: as §1

SMILES	MIC [1] [µg/mL]	MIC [2] [µg/mL]	MIC [3] [µg/mL]	MIC [4] [µg/mL]	MIC [5] [µg/mL]	MIC [6] [µg/mL]	MIC [7] [µg/mL]	MIC [8] [µg/mL]	MIC [9] [µg/mL]	MIC [10] [µg/mL]	MIC [11] [µg/mL]	MIC [12] [µg/mL]	MIC [13] [µg/mL]	MIC [14] [µg/mL]	MIC [15] [µg/mL]	MIC [16] [µg/mL]	MIC [17] [µg/mL]	MIC [18] [µg/mL]	MIC [19] [µg/mL]	MIC [20] [µg/mL]	further results
COc1cc(CN2CCN(c3cc4c(cc3F)c(=O)c(C(=O)O)cn4C3CC3)CC2)c([N+](=O)[O-])cc1OC	4 (≈ 7.6 µM)	8 (≈ 15.2 µM)	1 (≈ 1.9 µM)	16 (≈ 30.4 µM)	64 (≈ 122 µM)	128 (≈ 243 µM)	1 (≈ 1.9 µM)	16 (≈ 30.4 µM)	8 (≈ 15.2 µM)	2 (≈ 3.8 µM)	64 (≈ 122 µM)	> 32	8 (≈ 15.2 µM)	16 (≈ 30.4 µM)	> 128	> 128	8 (≈ 15.2 µM)	8 (≈ 15.2 µM)	16 (≈ 30.4 µM)	2 (≈ 3.8 µM)	MIC [21]: 16 µg/mL (≈ 30.4 µM); MIC [22]: > 128 µg/mL; MIC [23]: 8 µg/mL (≈ 15.2 µM); MIC [24]: > 128 µg/mL; MIC [25]: 2 µg/mL (≈ 3.8 µM); MIC [26]: 8 µg/mL (≈ 15.2 µM); MIC [27]: 1 µg/mL (≈ 1.9 µM); MIC [28]: > 128 µg/mL; MIC [29]: 64 µg/mL (≈ 122 µM); MIC [30]: 8 µg/mL (≈ 15.2 µM); MIC [31]: 128 µg/mL (≈ 243 µM); MIC [32]: 16 µg/mL (≈ 30.4 µM); MIC [33]: > 128 µg/mL; MIC [34]: > 128 µg/mL; MIC [35]: 16 µg/mL (≈ 30.4 µM); MIC [36]: 8 µg/mL (≈ 15.2 µM); MIC [37]: > 128 µg/mL; MIC [38]: > 128 µg/mL
O=C(O)c1cn(C2CC2)c2cc(N3CCN(Cc4ccc(OCc5ccccc5)cc4)CC3)c(F)cc2c1=O	32 (≈ 60.7 µM)	8 (≈ 15.2 µM)	0.25 (≈ 0.474 µM)	128 (≈ 243 µM)	32 (≈ 60.7 µM)	64 (≈ 121 µM)	4 (≈ 7.58 µM)	32 (≈ 60.7 µM)	8 (≈ 15.2 µM)	1 (≈ 1.9 µM)	32 (≈ 60.7 µM)	32 (≈ 60.7 µM)	128 (≈ 243 µM)	32 (≈ 60.7 µM)	> 128	> 128	32 (≈ 60.7 µM)	> 128	32 (≈ 60.7 µM)	1 (≈ 1.9 µM)	MIC [21]: 16 µg/mL (≈ 30.3 µM); MIC [22]: > 128 µg/mL; MIC [23]: 32 µg/mL (≈ 60.7 µM); MIC [24]: > 128 µg/mL; MIC [25]: 0.5 µg/mL (≈ 0.948 µM); MIC [26]: 64 µg/mL (≈ 121 µM); MIC [27]: 0.5 µg/mL (≈ 0.948 µM); MIC [28]: > 128 µg/mL; MIC [29]: 128 µg/mL (≈ 243 µM); MIC [30]: 32 µg/mL (≈ 60.7 µM); MIC [31]: 32 µg/mL (≈ 60.7 µM); MIC [32]: 32 µg/mL (≈ 60.7 µM); MIC [33]: > 128 µg/mL; MIC [34]: > 128 µg/mL; MIC [35]: 8 µg/mL (≈ 15.2 µM); MIC [36]: 16 µg/mL (≈ 30.3 µM); MIC [37]: > 128 µg/mL; MIC [38]: > 128 µg/mL
